Results taken from ChEMBL document CHEMBL1154842, “Synthesis, radiolabeling, and biological evaluation of (R)- and (S)-2-amino-3-[(18)F]fluoro-2-methylpropanoic acid (FAMP) and (R)- and (S)-3-[(18)F]fluoro-2-methyl-2-N-(methylamino)propanoic acid (NMeFAMP) as potential PET radioligands for imaging brain tumors” (J Med Chem, 2010).

Tests used:
[1] = Biodistribution in tumor of Fischer 344 rat bearing rat 9L cells at 20 uCi, iv after 30 mins; assay type: ADME, organism-based, Neoplasm; settings: in vivo, 0.5 h
Summary of the method: (§1)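 Male Fischer 344 rats (200–250 g) carrying intracranial 9L gliosarcoma (5×10^4 cells implanted stereotactically, 10–12 days growth), under ketamine:xylazine anaesthesia. About 20 μCi tracer in 0.5 mL sterile saline given via tail-vein catheter. Groups of 4–5 were killed by intracardiac KCl at 15 (NMeFAMP only), 30, 60 or 120 min. Tissues were weighed and gamma-counted, decay-corrected, and reported as %ID/g, mean ± SD.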

[2] = Ratio of drug level from tumor to brain of Fischer 344 rat bearing rat 9L cells at 20 uCi, iv after 120 mins; assay type: ADME, organism-based; settings: in vivo, 2 h
Blood [3] = assay: Biodistribution in blood of Fischer 344 rat bearing rat 9L cells at 20 uCi, iv after 30 mins; assay type: ADME, organism-based; settings: in vivo, 0.5 h; summary of the method: as §1
Blood [4] = assay: Biodistribution in blood of Fischer 344 rat bearing rat 9L cells at 20 uCi, iv after 60 mins; assay type: ADME, organism-based; settings: in vivo, 1 h; summary of the method: as §1
Blood [5] = assay: Biodistribution in blood of Fischer 344 rat bearing rat 9L cells at 20 uCi, iv after 120 mins; assay type: ADME, organism-based; settings: in vivo, 2 h; summary of the method: as §1
Heart [6] = assay: Biodistribution in heart of Fischer 344 rat bearing rat 9L cells at 20 uCi, iv after 30 mins; assay type: ADME, organism-based; settings: in vivo, 0.5 h; summary of the method: as §1
Heart [7] = assay: Biodistribution in heart of Fischer 344 rat bearing rat 9L cells at 20 uCi, iv after 60 mins; assay type: ADME, organism-based; settings: in vivo, 1 h; summary of the method: as §1
Heart [8] = assay: Biodistribution in heart of Fischer 344 rat bearing rat 9L cells at 20 uCi, iv after 120 mins; assay type: ADME, organism-based; settings: in vivo, 2 h; summary of the method: as §1
Lung [9] = assay: Biodistribution in lung of Fischer 344 rat bearing rat 9L cells at 20 uCi, iv after 30 mins; assay type: ADME, organism-based; settings: in vivo, 0.5 h; summary of the method: as §1
Lung [10] = assay: Biodistribution in lung of Fischer 344 rat bearing rat 9L cells at 20 uCi, iv after 60 mins; assay type: ADME, organism-based; settings: in vivo, 1 h; summary of the method: as §1
Lung [11] = assay: Biodistribution in lung of Fischer 344 rat bearing rat 9L cells at 20 uCi, iv after 120 mins; assay type: ADME, organism-based; settings: in vivo, 2 h; summary of the method: as §1
Liver [12] = assay: Biodistribution in liver of Fischer 344 rat bearing rat 9L cells at 20 uCi, iv after 30 mins; assay type: ADME, organism-based; settings: in vivo, 0.5 h; summary of the method: as §1
Liver [13] = assay: Biodistribution in liver of Fischer 344 rat bearing rat 9L cells at 20 uCi, iv after 60 mins; assay type: ADME, organism-based; settings: in vivo, 1 h; summary of the method: as §1
Liver [14] = assay: Biodistribution in liver of Fischer 344 rat bearing rat 9L cells at 20 uCi, iv after 120 mins; assay type: ADME, organism-based; settings: in vivo, 2 h; summary of the method: as §1
Pancreas [15] = assay: Biodistribution in pancreas of Fischer 344 rat bearing rat 9L cells at 20 uCi, iv after 30 mins; assay type: ADME, organism-based; settings: in vivo, 0.5 h; summary of the method: as §1
Pancreas [16] = assay: Biodistribution in pancreas of Fischer 344 rat bearing rat 9L cells at 20 uCi, iv after 60 mins; assay type: ADME, organism-based; settings: in vivo, 1 h; summary of the method: as §1
Pancreas [17] = assay: Biodistribution in pancreas of Fischer 344 rat bearing rat 9L cells at 20 uCi, iv after 120 mins; assay type: ADME, organism-based; settings: in vivo, 2 h; summary of the method: as §1
Spleen [18] = assay: Biodistribution in spleen of Fischer 344 rat bearing rat 9L cells at 20 uCi, iv after 30 mins; assay type: ADME, organism-based; settings: in vivo, 0.5 h; summary of the method: as §1
Spleen [19] = assay: Biodistribution in spleen of Fischer 344 rat bearing rat 9L cells at 20 uCi, iv after 60 mins; assay type: ADME, organism-based; settings: in vivo, 1 h; summary of the method: as §1
Spleen [20] = assay: Biodistribution in spleen of Fischer 344 rat bearing rat 9L cells at 20 uCi, iv after 120 mins; assay type: ADME, organism-based; settings: in vivo, 2 h; summary of the method: as §1
Kidney [21] = assay: Biodistribution in kidney of Fischer 344 rat bearing rat 9L cells at 20 uCi, iv after 30 mins; assay type: ADME, organism-based; settings: in vivo, 0.5 h; summary of the method: as §1
Kidney [22] = assay: Biodistribution in kidney of Fischer 344 rat bearing rat 9L cells at 20 uCi, iv after 60 mins; assay type: ADME, organism-based; settings: in vivo, 1 h; summary of the method: as §1
Kidney [23] = assay: Biodistribution in kidney of Fischer 344 rat bearing rat 9L cells at 20 uCi, iv after 120 mins; assay type: ADME, organism-based; settings: in vivo, 2 h; summary of the method: as §1
Muscle tissue [24] = assay: Biodistribution in muscle of Fischer 344 rat bearing rat 9L cells at 20 uCi, iv after 30 mins; assay type: ADME, organism-based; settings: in vivo, 0.5 h; summary of the method: as §1
Muscle tissue [25] = assay: Biodistribution in muscle of Fischer 344 rat bearing rat 9L cells at 20 uCi, iv after 60 mins; assay type: ADME, organism-based; settings: in vivo, 1 h; summary of the method: as §1
Muscle tissue [26] = assay: Biodistribution in muscle of Fischer 344 rat bearing rat 9L cells at 20 uCi, iv after 120 mins; assay type: ADME, organism-based; settings: in vivo, 2 h; summary of the method: as §1
Bone [27] = assay: Biodistribution in bone of Fischer 344 rat bearing rat 9L cells at 20 uCi, iv after 30 mins; assay type: ADME, organism-based, Bone element; settings: in vivo, 0.5 h; summary of the method: as §1
Bone [28] = assay: Biodistribution in bone of Fischer 344 rat bearing rat 9L cells at 20 uCi, iv after 60 mins; assay type: ADME, organism-based, Bone element; settings: in vivo, 1 h; summary of the method: as §1
Bone [29] = assay: Biodistribution in bone of Fischer 344 rat bearing rat 9L cells at 20 uCi, iv after 120 mins; assay type: ADME, organism-based, Bone element; settings: in vivo, 2 h; summary of the method: as §1
[30] = Biodistribution in testis of Fischer 344 rat bearing rat 9L cells at 20 uCi, iv after 30 mins; assay type: ADME, organism-based; settings: in vivo, 0.5 h; summary of the method: as §1
[31] = Biodistribution in testis of Fischer 344 rat bearing rat 9L cells at 20 uCi, iv after 60 mins; assay type: ADME, organism-based; settings: in vivo, 1 h; summary of the method: as §1
[32] = Biodistribution in testis of Fischer 344 rat bearing rat 9L cells at 20 uCi, iv after 120 mins; assay type: ADME, organism-based; settings: in vivo, 2 h; summary of the method: as §1
[33] = rat, in vivo, iv, 1 h
[34] = rat, in vivo, iv, 1 h; remark: listed apart in the source
Brain = assay: Biodistribution in brain of Fischer 344 rat bearing rat 9L cells at 20 uCi, iv after 30 mins; settings: in vivo, 0.5 h
[35] = Biodistribution in tumor of Fischer 344 rat bearing rat 9L cells at 20 uCi, iv after 30 mins; settings: in vivo, 0.5 h
[36] = Ratio of drug level from tumor to brain of Fischer 344 rat bearing rat 9L cells at 20 uCi, iv after 60 mins; settings: in vivo, 1 h

SMILES: C[C@@](N)(C[18F])C(=O)O.Cl
- Ratio [1]: 21.1
- Ratio [2]: 27.7
- Drug uptake (Blood [3]): 0.58 % ID/g
- Drug uptake (Blood [4]): 0.4 % ID/g
- Drug uptake (Blood [5]): 0.32 % ID/g
- Drug uptake (Heart [6]): 0.43 % ID/g
- Drug uptake (Heart [7]): 0.41 % ID/g
- Drug uptake (Heart [8]): 0.34 % ID/g
- Drug uptake (Lung [9]): 0.67 % ID/g
- Drug uptake (Lung [10]): 0.47 % ID/g
- Drug uptake (Lung [11]): 0.36 % ID/g
- Drug uptake (Liver [12]): 0.61 % ID/g
- Drug uptake (Liver [13]): 0.54 % ID/g
- Drug uptake (Liver [14]): 0.42 % ID/g
- Drug uptake (Pancreas [15]): 3.75 % ID/g
- Drug uptake (Pancreas [16]): 3.91 % ID/g
- Drug uptake (Pancreas [17]): 2.79 % ID/g
- Drug uptake (Spleen [18]): 0.73 % ID/g
- Drug uptake (Spleen [19]): 0.62 % ID/g
- Drug uptake (Spleen [20]): 0.51 % ID/g
- Drug uptake (Kidney [21]): 8.71 % ID/g
- Drug uptake (Kidney [22]): 7.62 % ID/g
- Drug uptake (Kidney [23]): 6.88 % ID/g
- Drug uptake (Muscle tissue [24]): 0.47 % ID/g
- Drug uptake (Muscle tissue [25]): 0.37 % ID/g
- Drug uptake (Muscle tissue [26]): 0.36 % ID/g
- Drug uptake (Bone [27]): 0.3 % ID/g
- Drug uptake (Bone [28]): 0.3 % ID/g
- Drug uptake (Bone [29]): 0.31 % ID/g
- Drug uptake [30]: 0.19 % ID/g
- Drug uptake [31]: 0.16 % ID/g
- Drug uptake [32]: 0.17 % ID/g
- Drug uptake [33]: 0.06 % ID/g
- Drug uptake [34]: 1.82 % ID/g
- Drug uptake (Brain): 0.07 % ID/g
- Drug uptake [35]: 1.38 % ID/g
- Ratio [36]: 30.9
